In ChEMBL document CHEMBL2086284, “(Z)-1-aryl-3-arylamino-2-propen-1-ones, highly active stimulators of tubulin polymerization: synthesis, structure-activity relationship (SAR), tubulin polymerization, and cell growth inhibition studies” (J Med Chem, 2012):
Active and inactive are the calls of the source. The calls are words filed in the database; no cut-off is given here.

Columns and labels:
K562 = experiment: Cytotoxicity against human K562 cells after 96 hrs by trypan blue exclusion assay; assay type: functional, cell-based; conditions: K562, 96 h
Method in brief: (§1)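 Cells grown in DMEM or RPMI with 10% FBS and penicillin-streptomycin. Seeded at 1.0 × 10^5 cells/mL/well in 6-well dishes; compounds were added 24 h later at various concentrations. Viable cells were counted by trypan blue exclusion from duplicate wells after 96 h of treatment, giving a dose-response endpoint.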

DU-145 [1] = experiment: Cytotoxicity against androgen receptor-deficient human DU145 cells after 96 hrs by trypan blue exclusion assay; assay type: functional, cell-based; conditions: DU-145, 96 h; method in brief: as §1
NCI-N87 = experiment: Cytotoxicity against human NCI-N87 cells after 96 hrs by trypan blue exclusion assay; assay type: functional, cell-based; conditions: NCI-N87, 96 h; method in brief: as §1
DU-145 [2] = experiment: Cell cycle arrest in human DU145 cells assessed as accumulation at G2/M phase at 2.5 uM by propidium iodide staining based FACS analysis; assay type: functional; conditions: TDE = time-dependent effect
Method in brief: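 DU145 plated at 1.0 × 10^6 cells/dish and dosed 24 h later at 2.5 μM. Floating and trypsinised cells were pooled at 24, 48 and 72 h, fixed in ice-cold 70% ethanol for at least 24 h, stained 30 min at 37 °C with propidium iodide and RNase A, and analysed for DNA content by flow cytometry.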

HeLa [3] = experiment: Inhibition of cytoplasmic microtubule polymerization in human HeLa cells at 0.5 uM after 18 hrs by FITC-conjugated DAPI staining based fluorescence microscopy; assay type: cell-based
Method in brief: (§2)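 HeLa grown on glass coverslips and exposed for 18 h to test agent (0.25 or 0.5 μM), paclitaxel or vincristine (0.005 μM), or DMSO. Cells were fixed in 4% paraformaldehyde, blocked, permeabilised, and stained with FITC anti-α-tubulin (1:400) and then DAPI (0.5 ug/mL). Mitotic spindles or interphase cytoplasmic microtubules were scored by fluorescence microscopy at 100x.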

HeLa [4] = experiment: Induction of mitotic arrest in human HeLa cells assessed as dispersed chromosome spread with three or more tubulin bundles at 0.5 uM after 18 hrs by FITC-conjugated DAPI staining based fluorescence microscopy; assay type: functional, cell-based; method in brief: as §2
SNU-5 = experiment: Cytotoxicity against human SNU5 cells after 96 hrs by trypan blue exclusion assay; assay type: functional, cell-based; conditions: SNU-5, 96 h; method in brief: as §1
BT-474 = experiment: Cytotoxicity against human BT474 cells expressing estrogen receptor after 96 hrs by trypan blue exclusion assay; assay type: functional, cell-based; conditions: BT-474, 96 h; method in brief: as §1
A549 = experiment: Cytotoxicity against human A549 cells after 96 hrs by trypan blue exclusion assay; assay type: functional, cell-based; conditions: A549, 96 h; method in brief: as §1
[5] = Cytotoxicity against human MES-SA cells after 96 hrs by trypan blue exclusion assay; assay type: functional, cell-based; method in brief: as §1
PANC-1 = experiment: Cytotoxicity against human PANC1 cells after 96 hrs by trypan blue exclusion assay; assay type: functional, cell-based; conditions: PANC-1, 96 h; method in brief: as §1
[6] = Cytotoxicity against human HTB-126 cells after 96 hrs by trypan blue exclusion assay; assay type: functional, cell-based; conditions: HTB126, 96 h; method in brief: as §1
[7] = Cytotoxicity against human COLO320 cells after 96 hrs by trypan blue exclusion assay; assay type: functional, cell-based; conditions: COLO 320, 96 h; method in brief: as §1
BT-20 = experiment: Cytotoxicity against estrogen receptor-deficient human BT20 cells after 96 hrs by trypan blue exclusion assay; assay type: functional, cell-based; conditions: BT-20, 96 h; method in brief: as §1
HeLa [8] = experiment: Induction of mitotic arrest in human HeLa cells assessed as increase of phosphorylated cyclin B1 level at 1 uM after 6 hrs by Western blotting relative to control; assay type: functional
Method in brief: (§3)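 HeLa treated with 1 μM and harvested at set times. Pellets were frozen, then lysed in HEPES/Triton X-100/NaCl buffer, pH 7.5, with phosphatase and protease inhibitors. Blots were probed sequentially for phospho-histone H3 (Ser10), histone H3, cyclin B1, PLK-1 and BubR1, with GAPDH as loading control. Antibodies: primary 1:1000, secondary 1:10,000. Fold increase is relative to control. N=3.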

SK-BR-3 = experiment: Cytotoxicity against estrogen receptor-deficient human SKBR3 cells after 96 hrs by trypan blue exclusion assay; assay type: functional, cell-based; conditions: SK-BR-3, 96 h; method in brief: as §1
HCT-15 = experiment: Cytotoxicity against human HCT15 cells after 96 hrs by trypan blue exclusion assay; assay type: functional, cell-based; conditions: HCT-15, 96 h; method in brief: as §1
MIA PaCa-2 = experiment: Cytotoxicity against human MIAPaCa2 cells after 96 hrs by trypan blue exclusion assay; assay type: functional, cell-based; conditions: MIA PaCa-2, 96 h; method in brief: as §1
HeLa [9] = experiment: Induction of mitotic arrest in human HeLa cells assessed as increase of phosphorylated histone H3 at Ser10 level at 1 uM after 6 hrs by Western blotting; assay type: functional, cell-based; method in brief: as §3
Raji = experiment: Cytotoxicity against human Raji cells after 96 hrs by trypan blue exclusion assay; assay type: functional, cell-based; method in brief: as §1
HeLa [10] = experiment: Cytotoxicity against human HeLa cells after 96 hrs by trypan blue exclusion assay; assay type: functional, cell-based; method in brief: as §1
HeLa [11] = experiment: Induction of mitotic arrest in human HeLa cells assessed as increase of phosphorylated Bcl2 level at 1 uM after 24 hrs by Western blotting relative to control; assay type: functional
Caco-2 = experiment: Cytotoxicity against human Caco2 cells after 96 hrs by trypan blue exclusion assay; assay type: functional, cell-based; conditions: Caco-2, 96 h; method in brief: as §1
HeLa [12] = experiment: Induction of apoptosis in human HeLa cells assessed as cleavage of PARP at 1 uM after 24 hrs by Western blot analysis; assay type: functional, cell-based
Method in brief: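 HeLa exposed to 1.0 μM for a time course. Lysates were resolved on 10% SDS-PAGE, blotted to nitrocellulose and probed with anti-PARP (primary 1:1000, secondary 1:10,000), with ECL detection. Cleaved PARP was taken as the apoptosis/caspase-3 marker. N=3.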

HeLa [13] = experiment: Induction of mitotic arrest in human HeLa cells assessed as increase of phosphorylated PLK1 level at 1 uM after 6 hrs by Western blotting relative to control; assay type: functional; method in brief: as §3
DU-145 [14] = experiment: Cell cycle arrest in human DU145 cells assessed as accumulation at G2/M phase after 24 hrs using propidium iodide staining by FACS analysis; assay type: functional, cell-based
Method in brief: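 DU145 plated at 1.0 × 10^6 cells per dish, treated 24 h later for 24 h across a range of concentrations. Cells were fixed in ice-cold 70% ethanol, stained with propidium iodide plus RNase A for 30 min at 37 °C, and DNA content was read by flow cytometry. Phases: G1 (2N), S (>2N<4N), G2/M (4N). N=3.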

MCF7 = experiment: Cytotoxicity against human MCF7 cells expressing estrogen receptor after 96 hrs by trypan blue exclusion assay; assay type: functional, cell-based; conditions: MCF7, 96 h; method in brief: as §1
HeLa [15] = experiment: Induction of mitotic arrest in human HeLa cells assessed as increase of phosphorylated BUBR1 level at 1 uM after 6 hrs by Western blotting relative to control; assay type: functional; method in brief: as §3
HeLa [16] = experiment: Induction of mitotic arrest in human HeLa cells assessed as unbound chromosome outside metaphase plate at 0.25 uM after 18 hrs by FITC-conjugated DAPI staining based fluorescence microscopy; assay type: functional, cell-based; method in brief: as §2
SK-MEL-28 = experiment: Cytotoxicity against human SK-MEL-28 cells after 96 hrs by trypan blue exclusion assay; assay type: functional, cell-based; conditions: SK-MEL-28, 96 h; method in brief: as §1
HeLa [17] = experiment: Induction of mitotic arrest in human HeLa cells assessed as increase of phosphorylated histone H3 at Ser10 level at 1 uM after 24 hrs by Western blotting relative to control; assay type: functional; method in brief: as §3
[18] = Cytotoxicity against human MESSA/DX5 cells after 96 hrs by trypan blue exclusion assay; assay type: functional, cell-based; conditions: MES-SA/Dx5, 96 h; method in brief: as §1

COc1cc(OC)c(C(=O)/C=C\Nc2ccccc2O)c(OC)c1
IC50 (K562): 75 µM
IC50 (DU-145 [1]): 25 µM

COc1cc(C(=O)/C=C\Nc2ccc3[nH]ccc3c2)cc(OC)c1OC
IC50 (K562): 0.5 µM
IC50 (DU-145 [1]): 0.2 µM

COc1ccc(N/C=C\C(=O)c2cc(OC)c(OC)c(OC)c2[N+](=O)[O-])cc1
IC50 (K562): 0.6 µM
IC50 (DU-145 [1]): 0.6 µM

COc1cc(C(=O)/C=C\Nc2cccc(O)c2)cc(OC)c1OC
IC50 (K562): 0.5 µM
IC50 (DU-145 [1]): 0.75 µM

COc1ccc(C(=O)/C=C\Nc2cc(OC)c(OC)c(OC)c2)cc1
IC50 (K562): 75 µM
IC50 (DU-145 [1]): 50 µM

COc1ccc(N/C=C\C(=O)c2cc(OC)c(OC)c(OC)c2Br)cc1O
IC50 (NCI-N87): 0.3 µM
Activity (DU-145 [2]): tde
inhibition (HeLa [3]): inactive
Activity (HeLa [4]): Active
IC50 (SNU-5): 0.25 µM
IC50 (BT-474): 0.1 µM
IC50 (A549): 0.9 µM
IC50 [5]: 0.25 µM
IC50 (PANC-1): 0.2 µM
IC50 [6]: 0.1 µM
IC50 [7]: 0.15 µM
IC50 (BT-20): 0.75 µM
fold change (FC) (HeLa [8]): 2.5
IC50 (SK-BR-3): 0.3 µM
IC50 (HCT-15): 0.04 µM
IC50 (MIA PaCa-2): 0.8 µM
Activity (HeLa [9]): Active
IC50 (Raji): 0.2 µM
IC50 (HeLa [10]): 0.2 µM
fold change (FC) (HeLa [11]): 88
IC50 (Caco-2): 0.25 µM
Activity (HeLa [12]): Active
fold change (FC) (HeLa [13]): 2.5
IC50 (K562): 0.1 µM
IC50 (DU-145 [1]): 0.06 µM
Activity (DU-145 [14]): Dose-dependent effect
IC50 (MCF7): 0.4 µM
fold change (FC) (HeLa [15]): 2.95
Activity (HeLa [16]): Active
IC50 (SK-MEL-28): 0.2 µM
fold change (FC) (HeLa [17]): 121
IC50 [18]: 0.5 µM

COc1cc(OC)c(C(=O)/C=C\Nc2cc(OC)c(OC)c(OC)c2)c(OC)c1
IC50 (K562): 75 µM
IC50 (DU-145 [1]): 35 µM

COc1cc(C(=O)/C=C\Nc2ccc3[nH]ccc3c2)c(Br)c(OC)c1OC
IC50 (K562): 0.2 µM
IC50 (DU-145 [1]): 0.15 µM

COc1ccc(N/C=C\C(=O)c2cc(OC)c(OC)c(OC)c2Cl)cc1O
IC50 (K562): 0.25 µM
IC50 (DU-145 [1]): 0.2 µM

COc1ccc(N/C=C\C(=O)c2c(OC)cc(OC)cc2OC)c(OC)c1
IC50 (K562): 75 µM
IC50 (DU-145 [1]): 75 µM

COc1cc(C(=O)/C=C\Nc2ccccc2O)cc(OC)c1OC
IC50 (K562): 0.5 µM
IC50 (DU-145 [1]): 0.25 µM

COc1cc(C(=O)/C=C\Nc2ccccc2O)c(Br)c(OC)c1OC
IC50 (K562): 0.2 µM
IC50 (DU-145 [1]): 0.25 µM

COc1ccccc1N/C=C\C(=O)c1cc(OC)c(OC)c(OC)c1
IC50 (K562): 2.5 µM
IC50 (DU-145 [1]): 2.5 µM

COc1ccc(N/C=C\C(=O)c2ccc(OC)cc2)cc1
IC50 (K562): 100 µM
IC50 (DU-145 [1]): 75 µM

COc1cc(C(=O)/C=C\Nc2ccc(C(F)(F)F)cc2)cc(OC)c1OC
IC50 (K562): 0.5 µM
IC50 (DU-145 [1]): 0.5 µM

COc1ccc(N/C=C\C(=O)c2cc(OC)c(OC)c(OC)c2)cc1F
IC50 (K562): 0.25 µM
IC50 (DU-145 [1]): 0.25 µM

COc1cc(N/C=C\C(=O)c2cc(OC)c(OC)c(OC)c2)cc(OC)c1OC
IC50 (K562): 25 µM
IC50 (DU-145 [1]): 40 µM
